# Only some compounds are listed: those with a hit (about 1.9% of all), similar ones and a draw of the others.
# N-glyco inh – blocks N-linked glycosylation in D54 reporter cells; actives 0.23% (n = 360,000); reporter increase, % at 12.5 µM; AID 588692; D54 ERlucT glycosylation luciferase reporter, 24 h; percent of 100 nM tunicamycin response;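 active = mean luciferase reporter signal, scaled so untreated is 0 and the glycosylation-blocking control 100, at or above a set limit in every replicate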;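 note: luciferase carries N-glycosylation sites so blocking glycosylation raises the light; 0% = median of neutral control wells and 100% = median of 100 nM tunicamycin wells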
# SR-BI DiI-HDL act – enhances SR-BI lipid uptake from DiI-HDL; actives 0.096% (n = 320,000); activation, % at 12.5 µM; CHO ldlA[mSR-BI] cells, DiI-HDL uptake fluorescence, 3 h; 100 = double the neutral-control signal; AID 504775;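 active = mean replicate activation of at least 60% and every replicate at or above 60%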;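 note: 0% = median plate neutral-control signal and 100% = twice that signal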
#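 Material – SR-BI-overexpressing, LDLR-lacking CHO cells · Medium – BSA-supplemented, HEPES-buffered Ham's F12, pH 7.4 · Doses – single concentration · Times – compound with DiI-HDL co-incubation, 3 h at 37 °C · Measured by – bottom-read fluorescence, 550/595 nm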
# SR-BI HDL uptake – inhibitors of mouse SR-BI mediated HDL lipid uptake. AID 488896. ldlA[mSR-BI] CHO cells, DiI-HDL uptake fluorescence, 3 h. inhibition, % at 12.5 µM. actives 0.96% (n = 320,000);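 active = mean replicate inhibition of at least 70% and a set share of replicates each scoring 70 or more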;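 note: 0% = median of neutral control wells and 100% = median of positive control wells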
# Rtt109 HAT inh – inhibitors of Candida albicans Rtt109/Vps75 histone acetyltransferase; AID 540336; actives 0.16% (n = 330,000); purified Rtt109/Vps75, ThioGlo CoA-SH fluorescence, 4 h; inhibition, % at 34.9 µM; Q5AAJ8;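 active = inhibition of at least 50% in every replicate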
# Target sequence (Q5AAJ8 whole entry, looked up): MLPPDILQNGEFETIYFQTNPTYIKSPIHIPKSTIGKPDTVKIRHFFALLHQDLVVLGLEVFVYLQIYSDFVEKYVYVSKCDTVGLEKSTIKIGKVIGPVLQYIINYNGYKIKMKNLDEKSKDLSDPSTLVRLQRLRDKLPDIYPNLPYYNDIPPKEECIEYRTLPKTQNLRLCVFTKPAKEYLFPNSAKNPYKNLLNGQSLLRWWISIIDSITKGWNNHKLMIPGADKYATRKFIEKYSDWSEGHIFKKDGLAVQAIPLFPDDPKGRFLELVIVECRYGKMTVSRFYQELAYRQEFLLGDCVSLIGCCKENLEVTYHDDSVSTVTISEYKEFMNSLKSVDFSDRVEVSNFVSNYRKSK
# PglD inh – inhibitors of Campylobacter jejuni PglD acetyltransferase. actives 0.098% (n = 360,000). purified PglD enzyme, DTNB colorimetric CoA detection. inhibition, % at 12.5 µM; in the data active = inhibition above about 16%, passing the limit was not always enough
# HIV Env fusion – HIV envelope-mediated fusion inhibition; actives 1.1% (n = 360,000); inhibition, % at 12.3 µM; HeLa-JRFL Env/CEM21 cell fusion, luciferase; AID 651610;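 active = mean replicate inhibition score of at least 50 and every replicate individually at or above 50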;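 note: 0% = plate neutral controls and 100% = maraviroc near 300 nM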
# Starred values were filed as active, the others as inactive; i = inactive; / = no result given; [ ] = another dose, or the depositor's remark.
SMILES,N-glyco inh,SR-BI DiI-HDL act,SR-BI HDL uptake,Rtt109 HAT inh,PglD inh,HIV Env fusion
COC(=O)c1ccc(/C=C/c2c(-c3ccsc3)sc3ccccc23)cc1,0.3,-79.1,79.1*,-0.9,-2.9,52.9
O=C(Cc1ccncc1)N[C@H]1CC[C@@H](CCn2cc(-c3ccccc3F)nn2)O[C@@H]1CO,/,/,/,/,2.9,71.9*[16.7 µM]
COc1ccc(N(C(=O)c2snc(C(N)=O)c2N)C(C(=O)NC2CCCC2)c2ccco2)cc1 (centres undefined),-3.9,/,/,-20.6,2.3,8.9
O=C(NCc1ccc2c(c1)OCO2)c1cc2c(s1)CSC2,0.9,6.5,-6.5,-3.1,3.1,60.8*
CC(C)C(=O)N(c1ccc2oc(=O)sc2c1)S(=O)(=O)c1ccccc1,2.3,11.4,-11.4,13.7,8.5,/
Cc1ccc(Cn2c(SCC(=O)NCc3ccco3)nc3ccsc3c2=O)cc1,0.6,19.7,-19.7,-1.3,-2.3,70.7*
O=c1c2ccccc2sn1-c1cc(S(=O)(=O)N2CCOCC2)ccc1N1CCCC1,-0.9,3.7,-3.7,7.4,-0.8,4.0
O=C(Cc1cccnc1)N[C@H]1CC[C@@H](CCNS(=O)(=O)c2ccccc2Cl)O[C@H]1CO,/,/,/,/,6.6,/
CCC(C)(C)NC(=O)C(NS(=O)(=O)c1cccs1)c1ccccc1 (centres undefined),1.0,5.4,-5.4,11.8,1.3,71.0*
Cc1noc(C)c1S(=O)(=O)Nc1ccc2c(c1)C(=O)N([C@H](C)CO)C[C@@H](C)[C@H](CN(C)C(=O)Nc1ccc(F)cc1)OCCCC[C@H](C)O2,/,/,/,/,-3.9,-70.2[16.7 µM]
COc1cccc(C(=O)Nc2ccc3c(c2)C(=O)c2ccccc2C3=O)c1,34.0*,-43.9,43.9,50.1*,/,i
C[C@H](CO)N1C[C@H](C)[C@H](CN(C)C(=O)Cc2ccccn2)Oc2cc(C#Cc3ccccc3)ccc2S1(=O)=O,/,/,/,/,-1.1,5.2[16.7 µM]
C[C@@H]1CN([C@H](C)CO)C(=O)c2cccc(NS(=O)(=O)c3ccc(F)cc3)c2O[C@H]1CN(C)Cc1ccncc1,/,/,/,/,-1.8,/
Cc1cc(C)c(S(=O)(=O)N(C)CC(=O)N2CCCC2)c(C)c1,33.6*,/,/,/,1.3,-22.3
O=C(c1oc2ccccc2c1CSCc1ccccc1)N1CCN(c2ncccn2)CC1,-1.9,1.6,-1.6,-3.5,/,55.6*
O=C(Nc1ccc2c(c1)OCO2)N[C@H]1CC[C@@H](CC(=O)N2CCN(c3ccccc3)CC2)O[C@H]1CO,/,/,/,/,0.7,-1.0[16.7 µM]
C[C@H]1CN([C@@H](C)CO)C(=O)c2cc(NC(=O)NC3CCCCC3)ccc2O[C@@H]1CN(C)C(=O)Nc1ccc(F)cc1,/,/,/,/,-1.6,6.1[16.7 µM]
Cc1ccc(/C=N/NC(=O)c2c(-c3ccccc3)noc2C)c(O)c1,-8.2,-107.7,107.7*,10.5,4.7,41.8
O=C(CCl)N=c1sccn1Cc1cccc2ccccc12,0.2,20.7,-20.7,1.8,/,66.3*
C#CCNC(=O)C[C@H]1C[C@@]2(C(=O)OC)C(=C[C@H](C(C)(C)C)O[C@@H]2C)N(CCC2=CCCCC2)C1=O,/,/,/,/,/,53.5
CCOC(=O)C1=C(C)NC2=C(C(=O)CCC2)C1c1coc2ccccc2c1=O (centres undefined),0.5,4.0,-4.0,0.7,-7.0,/
O=C(COc1ccc(C(=O)c2ccccc2)cc1)NC1CCCCC1,0.5,69.3*,-69.3,3.4,1.5,18.6
COc1cc(C(=O)Nc2cc3c(cc2N2CCCCC2)n(C)c(=O)n3C)cc(OC)c1OC,42.5*,-46.5,46.5,5.2,2.5,22.1
C[C@@H]1CN([C@@H](C)CO)C(=O)c2cc(NC(=O)Nc3ccccc3)ccc2O[C@@H]1CN(C)C(=O)Nc1ccc2c(c1)OCO2,/,/,/,/,/,6.7[16.7 µM]
C[C@@H]1CCCCO[C@@H](CN(C)S(C)(=O)=O)[C@H](C)CN([C@@H](C)CO)C(=O)c2cc(NC(=O)Cc3ccccc3)ccc2O1,/,/,/,/,0.7,11.4[16.7 µM]
SMILES,N-glyco inh,SR-BI DiI-HDL act,SR-BI HDL uptake,Rtt109 HAT inh,PglD inh,HIV Env fusion
C[C@H](CO)N1C[C@H](C)[C@H](CN(C)Cc2ccccn2)Oc2ncc(-c3ccccc3)cc2C1=O,/,/,/,/,1.4,-7.7[16.7 µM]
Cc1nn(C)cc1NC(=O)C[C@@H]1CC[C@H]2[C@H](COc3ccc(NC(=O)C4CCC4)cc3C(=O)N2C)O1,/,/,/,/,/,16.5[16.7 µM]
CC(=O)N1[C@H](CO)[C@H]2c3ccccc3N(C(=O)c3ccccc3)C[C@H]21,/,/,/,/,-0.6,/
C/C=C/c1ccc2c(c1)O[C@H](CN(C)C(=O)NC1CCCCC1)[C@H](C)CN([C@@H](C)CO)S2(=O)=O,/,/,/,/,0.2,56.2*[16.7 µM]
O=C(Cn1c(NCCO)nc2ccccc21)c1ccco1,-0.7,61.4*,-61.4,31.9,-2.9,/
CCOC(=O)c1c(CSC(=N)N)n(C)c2cc(Br)c(OC(C)=O)cc12,13.1,-50.1,50.1,85.4*,/,-11.4
CCCNC(=O)N1CCC2(CC1)CN(Cc1cccc(F)c1)[C@H](CO)c1[nH]c3cc(OC)ccc3c12,/,/,/,/,/,-178.9[16.7 µM]
CCCCCc1ccc(OCCCC[n+]2cccc(C)c2)c(CCCCC)c1,10.7,29.3,-29.3,72.6*,/,56.3*
COC(=O)CNC(c1ccccc1)c1cc(C)ccc1NC(=O)CNC(=O)OCc1ccccc1 (centres undefined),-2.3,2.0,-2.0,16.3,2.7,72.6*
CC(C)C[C@H](CO)N(Cc1ccccc1)S(=O)(=O)N(Cc1ccccc1)[C@@H](CO)CC(C)C,-9.2,20.3,-20.3,1.1,-1.4,108.7*
C=C1c2cccc(O)c2C(=O)C2C(=O)[C@]3(O)C(=O)C(C(N)=O)C(=O)[C@@H](N(C)C)[C@@H]3[C@@H](O)[C@H]12 (some centres undefined),2.1,4.9,-4.9,13.9,1.0,59.8*
c1ccc(-c2cc(-c3nnc4n3N=C(c3ccc5ccccc5c3)CS4)[nH]n2)cc1,45.8*,-33.0,33.0,5.9,4.7,-149.1
O=C(NCc1ccc(F)cc1)C(Cc1ccccc1)NS(=O)(=O)c1cccs1 (centres undefined),0.0,-1.0,1.0,3.3,-6.1,10.5
COc1ccc(C(C(=O)NC2CCCC2)N(CC2CCCO2)C(=O)Cn2nnc(-c3ccc(C)o3)n2)cc1 (centres undefined),-2.1,-2.4,2.4,0.3,-3.1,1.5
O=[N+]([O-])c1cc(S(=O)(=O)C(F)(F)F)ccc1Sc1nc2ccccc2[nH]1,68.0*,-0.4,0.4,13.4,/,/
COc1ccc2c(c1)[C@H]1[C@H](CO2)[C@H](c2ccccc2)[C@]2(C)C(=O)Nc3ccc(Cl)cc3C(=O)N12,40.0*,-3.5,3.5,1.9,-2.6,48.7

# Screens deposited in PubChem by Broad Institute.
